Results from different studies.
Compare with care: the assays were run in different laboratories.
Target: Fibroblast growth factor receptor 4 (FGFR4, Homo sapiens, UniProt P22455)

Compound	effect on	mode	method	tested at	measurement	value
Cn1cc(-c2cccc(N3CCc4c(sc5c4CC(C)(C)C5)C3=O)c2CO)cc(Nc2ccncn2)c1=O	enzyme activity	inhibitor	–	1 µM	inhibition	-2%
COCc1c(-c2cc3cc(C)cc(OC)c3s2)c2c(N)ncnn2c1CN1CCNC(=O)C1	cell-free assay	–	competition with immobilised ligand	1 µM	inhibition	99.9%
Cn1cc(-c2cc(F)cc(N3CCn4c(cc5c4CCCC5)C3=O)c2CO)cc(Nc2ccc(N3CCN(C4COC4)CC3)cn2)c1=O	enzyme activity	inhibitor	–	0.1 µM	inhibition	2%
C#Cc1n[nH]c2c(-c3cn([C@@H](C)c4ccccn4)c(=O)[nH]c3=O)cc(F)cc12	enzyme activity	inhibitor	–	0.1 µM	inhibition	7.2%
Cc1nn(C)cc1-c1nc2c(N3CCN(Cc4ccc(Cl)cc4)CC3)c(Cl)cnc2[nH]1	binding	–	competition with immobilised ligand	1 µM	remaining binding	68%
O=c1[nH]c2ccccc2n1C1CCN(Cc2ccc(-c3[nH]c4cc5ncnc5cc4nc3-c3ccccc3)cc2)CC1	cell-free assay	–	–	0.5 µM	remaining signal	97.2%
COc1cc(Nc2ncc(F)c(Nc3ccc4c(n3)NC(=O)C(C)(C)O4)n2)cc(OC)c1OC	binding	–	competition with immobilised ligand	10 µM	inhibition	97%
Nc1ncc(-c2nc(N3CCOCC3)nc(N3CCOCC3)n2)c(C(F)F)n1	cell-free assay	–	competition with immobilised ligand	10 µM	remaining binding	100%
N#CC1(c2ccccn2)CCN(Cc2cc(C(=O)O)c(=O)n3ccccc23)CC1	cell-free assay	–	competition with immobilised ligand	1 µM	remaining binding	100%
COc1ncccc1-c1cnn2ccc(N3CCN(C(=O)OC(C)C)CC3)nc12	binding	–	competition with immobilised ligand	1 µM	remaining binding	60%
C#Cc1n[nH]c2c(-c3cn([C@@H](C)c4ccccc4)c(=O)[nH]c3=O)cc(F)cc12	enzyme activity	inhibitor	–	0.1 µM	inhibition	0%
Cn1cncc1[C@](O)(COc1ccc(C#N)cc1-c1ccc(OC(F)(F)F)cc1)c1ccc(C#N)cc1	cell-free assay	–	competition with immobilised ligand	1 µM	remaining binding	100%
CC(C)(C)c1cc(C=C(C#N)C#N)cc(Br)c1O	enzyme activity	inhibitor	–	0.5 µM	remaining activity	98%
